Compound activity (PubChem BioAssay)
HGIII-sPLA2 inh – Inhibits HGIII-sPLA2 liposome hydrolysis, primary screen. Q9NZ20. QFRET BODIPY PC-A2 liposome hydrolysis, fluorescence. inhibition, % at 12.2 µM. hit rate 0.56% among 370,000. AID 743126;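 active = inhibition above mean plus 3 SD of compounds lying within the high and low control bounds, cut at about 19% in these data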;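 also: 0% = median of test compound wells and 100% = no enzyme DMSO wells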
NTR1 ag – activates human neurotensin receptor 1; P30989; NTR1-U2OS beta-arrestin-GFP spot imaging, agonist mode; activation, % at 20 µM; hit rate 0.17% among 330,000; AID 493036;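 active = activation at or above 40% of the spot to cytoplasm intensity ratio, with at least 20 cells analyzed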;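 also: 0% = DMSO without peptide and 100% = 100 nM NTR1 peptide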
MC4R ag barr – activates human MC4R beta-arrestin recruitment | activation, % at 8.9 µM | hit rate 0.98% among 360,000 | U2OS MC4R beta-arrestin complementation, luminescence; percent of melanotan II response, DMSO zero | P32245 | AID 540308;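 active = activation above a per-plate cutoff, the mean activation of sample wells on that plate plus 3 SD, cut at about 8% in these data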
Granule exo inh – lytic granule exocytosis inhibition | hit rate 0.66% among 360,000 | TALL-104 LAMP-1 surface exposure, flow cytometry; cells stimulated with thapsigargin and PMA | inhibition, % at 10 µM;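 active = inhibition above about 55%, limit read from the data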
MC4R antagonist – blocks human MC4R cAMP signaling; MC4R-expressing cells, MTII-stimulated cAMP, LANCE TR-FRET; P32245; hit rate 0.48% among 360,000; inhibition, % at 6.5 µM;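 active = inhibition above its plate's cutoff, the mean of tested wells on that plate plus 3 SD, cut at about 29% in these data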;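 also: 0% = Melanotan II alone and 100% = Melanotan II plus saturating MCL0020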
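System: U2OS cells stably expressing human melanocortin 4 receptor (MC4R). Reagent: Melanotan II challenge after compound preincubation. Doses: 6.5 µM. Times: 30-min compound, 1-h challenge, 1-h detection, room temperature. Measured by: TR-FRET with Eu-cAMP and labeled anti-cAMP, 671 nm. Replicates: singlicate.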
Bfl-1 A1 inh – inhibitors of the anti-apoptotic protein A1, read as caspase activation; MEF A1-2A-BIM cells, Caspase-Glo 3/7 luminescence, 3 h; percent of clofoctol response, vehicle zero; caspase activation, % (no concentration beside the values); hit rate 0.066% among 330,000; AID 2462;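 active = over half of replicate activation scores above 10%, or exactly half above 10 with the replicate mean above 10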
MC4R barr conf – human MC4R beta-arrestin agonism confirmation; shares compounds with MC4R ag barr; U2OS MC4R beta-arrestin recruitment, luminescence; scaled DMSO 0%, Melanotan II 100%; activation, % at 8.9 µM; hit rate 31% among 2,400;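 active = mean activation across replicates above the hit cutoff set in the earlier primary screen, cut at about 8% in these data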
MOR DOR agonist – counter-screen for MC4R agonists: agonists of mu-delta opioid heterodimer; shares compounds with MC4R ag barr; U2OS PathHunter beta-arrestin, beta-gal luminescence; percent of deltorphin B response, DMSO zero; activation, % at 9.2 µM; hit rate 5.8% among 2,400; AID 602194;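 active = mean activation across replicates exceeds the hit threshold derived in the earlier primary screen, cut at about 18% in these data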;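 also: 100% = deltorphin B at 0.9 µM final and 0% = DMSO alone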
Target sequence (P35372 whole entry, looked up): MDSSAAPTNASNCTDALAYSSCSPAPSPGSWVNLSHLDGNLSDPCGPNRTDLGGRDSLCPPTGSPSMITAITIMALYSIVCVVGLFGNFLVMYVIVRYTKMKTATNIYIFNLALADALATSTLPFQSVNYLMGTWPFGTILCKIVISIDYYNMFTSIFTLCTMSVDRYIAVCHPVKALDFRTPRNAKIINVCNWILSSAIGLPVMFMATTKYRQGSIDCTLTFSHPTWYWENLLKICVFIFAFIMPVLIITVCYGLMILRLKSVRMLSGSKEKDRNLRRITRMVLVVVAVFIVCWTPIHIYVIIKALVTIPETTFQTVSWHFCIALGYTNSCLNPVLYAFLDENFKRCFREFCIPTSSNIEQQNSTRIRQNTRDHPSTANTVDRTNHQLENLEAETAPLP
Target sequence (P41143 whole entry, looked up): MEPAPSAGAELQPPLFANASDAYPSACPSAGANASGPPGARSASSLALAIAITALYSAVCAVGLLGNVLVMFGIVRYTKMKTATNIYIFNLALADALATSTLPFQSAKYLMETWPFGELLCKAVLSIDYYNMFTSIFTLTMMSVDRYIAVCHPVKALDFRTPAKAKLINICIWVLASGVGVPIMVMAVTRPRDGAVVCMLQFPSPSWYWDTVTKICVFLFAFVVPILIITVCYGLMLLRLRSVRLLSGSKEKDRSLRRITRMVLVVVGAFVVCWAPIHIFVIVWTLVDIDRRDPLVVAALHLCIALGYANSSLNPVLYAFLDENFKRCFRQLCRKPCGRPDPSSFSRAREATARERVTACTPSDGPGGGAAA
* marks the source's active call; other numbers are inactive results. This is a sample that favours compounds with a hit; in the whole collection about 2.5% have one here.

What do the screens show for `Cc1cccc(-c2cccc3c4c([nH]c23)[C@@H]2C[C@H](N(C)C(=O)c3ccccc3C)[C@H]([C@H](C)O)CN2CC4)c1`?
HGIII-sPLA2 inh: 2

Results for Cc1ccc(/C=N/NC(=O)c2nnn(-c3nonc3N)c2CSc2ccccc2)cc1 ?
HGIII-sPLA2 inh: -3; NTR1 ag: 1; MC4R ag barr: 8; Granule exo inh: 4; MC4R antagonist: -1; Bfl-1 A1 inh: 1

How did C=CCN1C(C(=O)OC)CN(Cc2cn(Cc3ccc(C)cc3)nn2)CCS1(=O)=O (stereo not given) do in these assays?
HGIII-sPLA2 inh: 3

Results for COc1ccc(-c2nc(-c3ccc(Br)o3)no2)cc1 ?
HGIII-sPLA2 inh: 10; NTR1 ag: -1; MC4R ag barr: 13*; Granule exo inh: -2; MC4R antagonist: 3; Bfl-1 A1 inh: -6; MC4R barr conf: -2; MOR DOR agonist: 3

Results for CCOC(=O)c1ccccc1NC(=O)COC(=O)C1CCN(S(=O)(=O)c2ccccc2C(=O)OC)CC1 ?
HGIII-sPLA2 inh: -19; NTR1 ag: 8; MC4R ag barr: -3; Granule exo inh: 11; MC4R antagonist: 12; Bfl-1 A1 inh: 1

How did COC(=O)[C@]12C[C@H](CC(=O)NCCCCc3ccccc3)C(=O)N(Cc3cccc4ccccc34)C1=C[C@H](C(C)(C)C)O[C@@H]2C do in these assays?
HGIII-sPLA2 inh: -19

What do the screens show for `COc1ccc(CNCCc2ccccc2)cc1OCC(N)=O`?
HGIII-sPLA2 inh: -6; NTR1 ag: 2; MC4R ag barr: -1; Granule exo inh: -5; MC4R antagonist: 5; Bfl-1 A1 inh: 1

What do the screens show for `Cc1ccccc1NC(=O)Cc1nc(COC(=O)c2cc(Br)ccc2O)cs1`?
HGIII-sPLA2 inh: -21; NTR1 ag: 2; MC4R ag barr: 16*; Granule exo inh: -5; MC4R antagonist: 0; Bfl-1 A1 inh: 0; MC4R barr conf: 2; MOR DOR agonist: 6

How did C[C@@H]1CN([C@@H](C)CO)C(=O)CCCn2cc(nn2)CO[C@H]1CN(C)C(=O)Nc1ccc(-c2cccs2)cc1 do in these assays?
HGIII-sPLA2 inh: 11

How did CN1CCN(CCCNC(=O)Cn2ncc3c4ccccc4n(C)c3c2=O)CC1 do in these assays?
HGIII-sPLA2 inh: 0; NTR1 ag: -2; MC4R ag barr: 0; Granule exo inh: -8; MC4R antagonist: 3; Bfl-1 A1 inh: 0

How did CC1C(=O)C(C)C(c2ccccc2)N(N=O)C1c1ccccc1 (stereo not given) do in these assays?
HGIII-sPLA2 inh: 6; MC4R ag barr: 1; Granule exo inh: 0; MC4R antagonist: 5

Results for COc1ccc(Sc2ccccc2CN(C)C)cc1OC ?
HGIII-sPLA2 inh: -3; NTR1 ag: 0; MC4R ag barr: -1; Granule exo inh: 0; MC4R antagonist: 8; Bfl-1 A1 inh: 1

Results for C=CCOc1ccc(/C=C/C(=O)OCc2csc(CC(=O)Nc3ccccc3C)n2)cc1 ?
HGIII-sPLA2 inh: -29; NTR1 ag: 6; MC4R ag barr: 15*; Granule exo inh: 6; MC4R antagonist: 3; Bfl-1 A1 inh: -1; MC4R barr conf: 8.7*; MOR DOR agonist: 15

Results for N#C/C(=C\c1cn(CCOc2ccccc2)c2ccccc12)C(=O)NCc1ccco1 ?
HGIII-sPLA2 inh: 4; NTR1 ag: 10; MC4R ag barr: 21*; Granule exo inh: 6; MC4R antagonist: 20; Bfl-1 A1 inh: 0; MC4R barr conf: 35*; MOR DOR agonist: 9

What do the screens show for `CCn1c(SCC(=O)Nc2ccc(C(C)=O)cc2)nc2nc3c(cc2c1=O)CCCC3`?
HGIII-sPLA2 inh: 9; NTR1 ag: 6; MC4R ag barr: 19*; Granule exo inh: 3; MC4R antagonist: 11; Bfl-1 A1 inh: 1; MC4R barr conf: 18*; MOR DOR agonist: 2

Results for O=C(NCC1COc2ccccc2O1)c1ccc(NC(=O)C(Cl)Cl)cc1 (stereo not given) ?
HGIII-sPLA2 inh: -3

What do the screens show for `COc1cc(-c2cnc3c(NC=O)cc(-c4cccc(C(F)(F)F)c4)cn23)cc(OC)c1OC`?
HGIII-sPLA2 inh: -5; MC4R ag barr: 18*; Granule exo inh: 2; MC4R antagonist: -1; MC4R barr conf: 7; MOR DOR agonist: 5

Results for CCOC(=O)Cc1csc(NC(=O)c2sc3nc4ccc(CC)cc4cc3c2N)n1 ?
HGIII-sPLA2 inh: -6; NTR1 ag: -1; MC4R ag barr: 1; Granule exo inh: 14; MC4R antagonist: -4; Bfl-1 A1 inh: 0

How did CN1C(=S)N(c2ccccc2)C(=O)/C1=C/c1cccs1 do in these assays?
HGIII-sPLA2 inh: -1; NTR1 ag: 12; MC4R ag barr: 17*; Granule exo inh: 3; MC4R antagonist: -4; Bfl-1 A1 inh: 0; MC4R barr conf: 8; MOR DOR agonist: 2

Results for CN(C)CCCNC(=O)c1ccc(-c2nc(-c3ccc(Cl)cc3)cs2)cc1 ?
HGIII-sPLA2 inh: -23; NTR1 ag: -5; MC4R ag barr: 16*; Granule exo inh: 39; MC4R antagonist: 17; Bfl-1 A1 inh: 2; MC4R barr conf: 56*; MOR DOR agonist: 6

What do the screens show for `Cc1cc(NC(=O)CCCOc2ccc(Cl)cc2Cl)no1`?
HGIII-sPLA2 inh: 2; NTR1 ag: -1; MC4R ag barr: 17*; Granule exo inh: 1; MC4R antagonist: 14; Bfl-1 A1 inh: 0; MC4R barr conf: 3; MOR DOR agonist: 2

What do the screens show for `CC(=O)N1CCN(S(=O)(=O)c2cccc(C(=O)OCC(=O)N(Cc3ccccc3)C(C)(C)C)c2)CC1`?
HGIII-sPLA2 inh: -10; NTR1 ag: 1; MC4R ag barr: -2; Granule exo inh: -2; MC4R antagonist: 4; Bfl-1 A1 inh: 1

How did Cc1ccccc1-c1nc(-c2ccc(NC(=O)c3ccc(Br)o3)cc2)no1 do in these assays?
HGIII-sPLA2 inh: 0; NTR1 ag: 3; MC4R ag barr: 30*; Granule exo inh: 2; MC4R antagonist: 5; Bfl-1 A1 inh: -4; MC4R barr conf: 21*; MOR DOR agonist: 4

How did Cc1cc(NC(=O)COc2ccc3oc4ccccc4c3c2)no1 do in these assays?
HGIII-sPLA2 inh: 5; NTR1 ag: 0; MC4R ag barr: 10*; Granule exo inh: 0; MC4R antagonist: 3; Bfl-1 A1 inh: 0; MC4R barr conf: 1; MOR DOR agonist: 2

Results for CCOc1ccc(NC(=O)COC(=O)CNC(=O)c2ccc(-c3ccccc3)cc2)cc1 ?
HGIII-sPLA2 inh: -2; NTR1 ag: 0; MC4R ag barr: -2; Granule exo inh: 3; MC4R antagonist: 10; Bfl-1 A1 inh: -1

How did Cc1cccc(NC(=S)NNC(=O)Cc2ccccc2)c1 do in these assays?
HGIII-sPLA2 inh: 19; NTR1 ag: -1; MC4R ag barr: -2; Granule exo inh: -5; MC4R antagonist: 5; Bfl-1 A1 inh: 0

How did CCOc1ccc(-n2cnnn2)cc1S(=O)(=O)NCc1ccccc1 do in these assays?
HGIII-sPLA2 inh: 1; NTR1 ag: 0; MC4R ag barr: 16*; Granule exo inh: 2; MC4R antagonist: -3; Bfl-1 A1 inh: 0; MC4R barr conf: -1; MOR DOR agonist: 2
